Experimental data: article PMC9075506 (RSC Advances, 2019)
Like-named read-outs stand apart in the source and are kept apart here.

Key:
[1] = Pharmacokinetic study in 6-OHDA-induced PD rats after oral administration; type: in vivo; details: rat, plasma
[2] = Pharmacokinetic study in sham rats after oral administration of PLA; type: in vivo; details: rat, plasma, 50 mg/kg
[3] = normal rats, oral administration of PLA, tissue distribution; cited from earlier work
[4] = type: in vitro ADME, rat; details: n = 3; for Stability, autosampler (20 °C, 4 h), RE: processed rat plasma; for Stability, long-term (−80 °C, 30 d), RE / Stability, short-term (4 °C, 48 h), RE / Stability, three freeze–thaw cycles, RE: rat plasma
Method in brief: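 Plasma (50 μL) precipitated with methanol/acetonitrile (1:1) containing internal standard (10 ng mL−1), vortexed 3 min, centrifuged 12 000 g for 10 min. Supernatant was run on C18 UFLC with a 0.1% formic acid/acetonitrile gradient at 0.5 mL min−1, detected by positive-ESI MRM. Quantified by analyte/IS peak-area ratio against a 1/x2-weighted linear calibration; accuracy given as RE (%).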

[5] = high QC: spiked 160 ng mL^−1 (PLTR 4000 ng mL^−1)
[6] = low QC: spiked 0.6 ng mL^−1 (PLTR 15 ng mL^−1)
[7] = medium QC: spiked 10 ng mL^−1 (PLTR 250 ng mL^−1)

SMILES: CC(C)CNC(=O)/C=C/C=C/c1ccc2c(c1)OCO2 [PPL, piperlonguminine]
- AUC(0-inf) ([1]; 50 mg/kg): 245 ± 57.5 ng·h/mL
- AUC(0-t) ([1]; 50 mg/kg): 242 ± 57.2 ng·h/mL
- Cmax ([1]; 50 mg/kg): 97.3 ± 18 ng/mL
- MRT ([1]; 50 mg/kg): 2.98 ± 0.84 h
- Tmax ([1]; 50 mg/kg): 0.45 ± 0.21 h
- half-life ([1]; 50 mg/kg): 2.42 ± 1.23 h
- AUC(0-inf) [2]: 318 ± 123 ng·h/mL
- AUC(0-t) [2]: 302 ± 116 ng·h/mL
- Cmax [2]: 89.1 ± 41.7 ng/mL
- MRT [2]: 4.6 ± 1.33 h
- Tmax [2]: 0.45 ± 0.11 h
- half-life [2]: 3.68 ± 1.32 h
- Crossing of the blood–brain barrier [3]: could cross the blood–brain barrier
- Stability, autosampler (20 °C, 4 h), RE [4, 5]: −5.63%
- Stability, autosampler (20 °C, 4 h), RE [4, 6]: −4.78%
- Stability, autosampler (20 °C, 4 h), RE [4, 7]: 5.33%
- Stability, long-term (−80 °C, 30 d), RE [4, 5]: −1.04%
- Stability, short-term (4 °C, 48 h), RE [4, 5]: −3.75%
- Stability, three freeze–thaw cycles, RE [4, 5]: 0.63%
- Stability, long-term (−80 °C, 30 d), RE [4, 6]: −4.78%
- Stability, short-term (4 °C, 48 h), RE [4, 6]: −9.22%
- Stability, three freeze–thaw cycles, RE [4, 6]: −12.61%
- Stability, long-term (−80 °C, 30 d), RE [4, 7]: 8.00%
- Stability, short-term (4 °C, 48 h), RE [4, 7]: 7.33%
- Stability, three freeze–thaw cycles, RE [4, 7]: 6.67%

SMILES: O=C(/C=C/C=C/c1ccc2c(c1)OCO2)N1CCCCC1 [PPR, piperine]
- AUC(0-inf) ([1]; 25 mg/kg): 7120 ± 1770 ng·h/mL
- AUC(0-t) ([1]; 25 mg/kg): 7110 ± 1770 ng·h/mL
- Cmax ([1]; 25 mg/kg): 825 ± 241 ng/mL
- MRT ([1]; 25 mg/kg): 6.27 ± 0.56 h
- Tmax ([1]; 25 mg/kg): 2.95 ± 2.06 h
- half-life ([1]; 25 mg/kg): 2.41 ± 0.34 h
- AUC(0-t) ([1]; 50 mg/kg): 9700 ± 2670 ng·h/mL
- Cmax ([1]; 50 mg/kg): 978 ± 214 ng/mL
- MRT ([1]; 50 mg/kg): 5.99 ± 0.63 h
- Tmax ([1]; 50 mg/kg): 4 ± 1.41 h
- half-life ([1]; 50 mg/kg): 3.65 ± 3.45 h
- Cmax [2]: 1000 ± 146 ng/mL
- MRT [2]: 6.83 ± 0.44 h
- Tmax [2]: 4.8 ± 2.28 h
- half-life [2]: 3.4 ± 2.15 h
- Crossing of the blood–brain barrier [3]: could cross the blood–brain barrier
- Stability, autosampler (20 °C, 4 h), RE [4, 5]: −5.00%
- Stability, autosampler (20 °C, 4 h), RE [4, 6]: −2.67%
- Stability, autosampler (20 °C, 4 h), RE [4, 7]: 7.67%
- Stability, long-term (−80 °C, 30 d), RE [4, 5]: 0.21%
- Stability, short-term (4 °C, 48 h), RE [4, 5]: −2.92%
- Stability, three freeze–thaw cycles, RE [4, 5]: 0.42%
- Stability, long-term (−80 °C, 30 d), RE [4, 6]: −7.44%
- Stability, short-term (4 °C, 48 h), RE [4, 6]: −4.06%
- Stability, three freeze–thaw cycles, RE [4, 6]: −5.06%
- Stability, long-term (−80 °C, 30 d), RE [4, 7]: 10.33%
- Stability, short-term (4 °C, 48 h), RE [4, 7]: 11.33%
- Stability, three freeze–thaw cycles, RE [4, 7]: 9.67%

SMILES: O=C(/C=C/CCc1ccc2c(c1)OCO2)N1CCCCC1 [PPRA, piperanine]
- AUC(0-inf) ([1]; 50 mg/kg): 137 ± 45.3 ng·h/mL
- AUC(0-t) ([1]; 50 mg/kg): 136 ± 45.6 ng·h/mL
- Cmax ([1]; 50 mg/kg): 123 ± 57.6 ng/mL
- MRT ([1]; 50 mg/kg): 2.43 ± 1.52 h
- Tmax ([1]; 50 mg/kg): 0.18 ± 0.09 h
- half-life ([1]; 50 mg/kg): 2.8 ± 1.71 h
- AUC(0-inf) [2]: 230 ± 150 ng·h/mL
- AUC(0-t) [2]: 225 ± 155 ng·h/mL
- Cmax [2]: 160 ± 120 ng/mL
- MRT [2]: 3.72 ± 1.3 h
- Tmax [2]: 0.18 ± 0.09 h
- half-life [2]: 4.16 ± 1.32 h
- Stability, autosampler (20 °C, 4 h), RE [4, 5]: −9.38%
- Stability, autosampler (20 °C, 4 h), RE [4, 6]: −2.28%
- Stability, autosampler (20 °C, 4 h), RE [4, 7]: 7.33%
- Stability, long-term (−80 °C, 30 d), RE [4, 5]: −6.25%
- Stability, short-term (4 °C, 48 h), RE [4, 5]: −8.33%
- Stability, three freeze–thaw cycles, RE [4, 5]: −4.79%
- Stability, long-term (−80 °C, 30 d), RE [4, 6]: 0.94%
- Stability, short-term (4 °C, 48 h), RE [4, 6]: −3.50%
- Stability, three freeze–thaw cycles, RE [4, 6]: 4.67%
- Stability, long-term (−80 °C, 30 d), RE [4, 7]: 6.33%
- Stability, short-term (4 °C, 48 h), RE [4, 7]: 10.00%
- Stability, three freeze–thaw cycles, RE [4, 7]: 7.33%
